Measured values taken from ChEMBL document CHEMBL4402547, “Synthesis and Pharmacological Characterization of Conformationally Restricted Retigabine Analogues as Novel Neuronal Kv7 Channel Activators” (J Med Chem, 2020).
Activity calls are given as the source filed them. No cut-off for these calls is given here.

Columns and labels:
[1] = biological target: T1, Potassium voltage-gated channel subfamily KQT member 2 (Homo sapiens, UniProt O43526); test: Activation of human Kv7.2 expressed in CHO cells assessed as increase in maximal channel conductance at 0.03 uM in constant voltage pulses by whole cell patch clamp electrophysiology assay; assay type: cell-based
Outline: (§1)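 Transiently transfected CHO cells (human Kv7.2 cDNA in pcDNA3.1, EGFP marker), recorded 24 h post-transfection by whole-cell patch clamp at 20–22°C; extracellular solution in mM 138 NaCl, 2 CaCl₂, 5.4 KCl, 1 MgCl₂, 10 glucose, 10 HEPES, pH 7.4. Constant voltage pulses before and after 0.03 μM compound; conductance/voltage curves fitted to double Boltzmann for V1/2 and maximal conductance.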

[2] = biological target: T1, Potassium voltage-gated channel subfamily KQT member 2; test: Activation of human Kv7.2 expressed in CHO cells assessed as maximal steady-state increase in current amplitude at 10 uM measured after 200 secs at holding potential of -40 mV by whole cell patch clamp electrophysiology assay; assay type: cell-based
[3] = biological target: T2, Potassium voltage-gated channel subfamily KQT member 1 (Homo sapiens, UniProt P51787); test: Activation of human Kv7.1 expressed in CHO cells assessed as channel current amplitude at 10 uM measured at holding potential of +20 mV and -40 mV by whole cell patch clamp electrophysiology assay; assay type: cell-based
T2 sequence (P51787 whole entry): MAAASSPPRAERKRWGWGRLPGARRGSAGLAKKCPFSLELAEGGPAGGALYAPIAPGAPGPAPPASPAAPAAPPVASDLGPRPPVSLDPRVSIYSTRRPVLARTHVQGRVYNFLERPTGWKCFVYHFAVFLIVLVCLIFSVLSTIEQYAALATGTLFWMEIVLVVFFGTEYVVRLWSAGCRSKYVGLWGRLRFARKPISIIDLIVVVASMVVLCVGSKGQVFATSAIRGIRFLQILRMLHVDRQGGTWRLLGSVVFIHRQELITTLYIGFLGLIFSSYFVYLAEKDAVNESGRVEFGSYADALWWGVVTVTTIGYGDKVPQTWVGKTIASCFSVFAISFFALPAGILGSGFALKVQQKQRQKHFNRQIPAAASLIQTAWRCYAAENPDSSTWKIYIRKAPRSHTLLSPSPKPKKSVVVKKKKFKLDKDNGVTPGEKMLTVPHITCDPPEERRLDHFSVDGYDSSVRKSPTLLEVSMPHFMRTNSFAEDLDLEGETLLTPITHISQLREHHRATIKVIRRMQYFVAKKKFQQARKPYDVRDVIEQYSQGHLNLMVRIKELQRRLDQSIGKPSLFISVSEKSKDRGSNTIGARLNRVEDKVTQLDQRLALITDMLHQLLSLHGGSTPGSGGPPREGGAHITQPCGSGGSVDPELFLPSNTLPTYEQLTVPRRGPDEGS

[4] = biological target: T1, Potassium voltage-gated channel subfamily KQT member 2; test: Activation of human Kv7.2 expressed in CHO cells assessed as half-activation voltage at 0.03 uM in constant voltage pulse by whole cell patch clamp electrophysiology assay (reference value: -38.2 +/- 2 mV); assay type: cell-based; outline: as §1
[5] = Half life in human; assay type: ADME
[6] = Photostability of compound in pH 7.4 buffer assessed as compound degradation at 100 ug/ml incubated for 6 hrs under UV-irradiation at wavelength of 365 and 264 nm by HPLC analysis
Outline: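 Compound from DMSO stock diluted in pH 7.4 buffer to final 1 mM, 10 μM or 1 μM in 1 cm quartz cells, held at 37°C under UV lamp (365 and 264 nm) or artificial daylight D65 lamp; dark controls in foil at 37°C. Aliquots taken at set intervals; loss of parent by HPLC (C18, TFA water/acetonitrile gradient, 254 nm).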

[7] = Photostability of compound in pH 7.4 buffer assessed as formation of ethyl (2,4-bis((4-fluorobenzyl)amino)phenyl)carbamate by measuring retention time of metabolite incubated for 6 hrs under visible light irradiation by HPLC/MS analysis
[8] = biological target: T1, Potassium voltage-gated channel subfamily KQT member 2; test: Activation of human Kv7.2 expressed in CHO cells assessed as maximal steady-state increase in current amplitude at 10 uM measured within 10 secs at holding potential of -40 mV by whole cell patch clamp electrophysiology assay; assay type: cell-based
Outline: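 Human Kv7.2 transiently expressed in CHO cells, whole-cell patch clamp at 20–22°C, pH 7.4 HEPES-buffered extracellular solution under constant perfusion. Cells held at -80 mV; 3-s ramps -80 to +20 mV with and without compound; current at -40 mV taken as drug/control amplitude ratio, followed over time during application and wash-out; mean ± SEM of ≥3 cells from ≥2 transfections.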

[9] = biological target: T3, Potassium voltage-gated channel subfamily KQT member 3 (Homo sapiens, UniProt O43525); test: Activation of human Kv7.3 expressed in CHO cells assessed as increase in channel current amplitude by whole cell patch clamp electrophysiology assay; assay type: cell-based
T3 sequence (O43525 whole entry): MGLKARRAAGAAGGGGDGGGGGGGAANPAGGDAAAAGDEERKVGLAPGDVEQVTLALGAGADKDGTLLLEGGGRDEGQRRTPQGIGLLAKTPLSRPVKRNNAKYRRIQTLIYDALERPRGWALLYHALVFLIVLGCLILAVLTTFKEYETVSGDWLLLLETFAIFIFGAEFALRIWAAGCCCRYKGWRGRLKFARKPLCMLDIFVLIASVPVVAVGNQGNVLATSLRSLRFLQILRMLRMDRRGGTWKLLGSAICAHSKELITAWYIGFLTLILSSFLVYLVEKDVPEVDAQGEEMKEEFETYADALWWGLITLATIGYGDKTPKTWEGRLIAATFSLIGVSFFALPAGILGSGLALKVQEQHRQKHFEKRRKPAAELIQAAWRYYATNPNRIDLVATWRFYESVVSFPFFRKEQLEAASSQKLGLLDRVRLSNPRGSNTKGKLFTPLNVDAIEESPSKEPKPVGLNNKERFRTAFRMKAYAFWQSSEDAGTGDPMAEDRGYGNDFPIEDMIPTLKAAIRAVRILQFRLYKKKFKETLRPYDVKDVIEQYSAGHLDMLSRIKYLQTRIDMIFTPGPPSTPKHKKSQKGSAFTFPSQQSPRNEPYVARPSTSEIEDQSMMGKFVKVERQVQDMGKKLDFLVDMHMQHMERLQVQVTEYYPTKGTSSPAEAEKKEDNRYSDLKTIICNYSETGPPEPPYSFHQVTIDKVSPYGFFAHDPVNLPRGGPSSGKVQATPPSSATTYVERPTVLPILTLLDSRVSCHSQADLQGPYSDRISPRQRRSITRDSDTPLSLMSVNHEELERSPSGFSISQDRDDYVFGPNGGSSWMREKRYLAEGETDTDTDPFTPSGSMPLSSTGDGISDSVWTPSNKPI

[10] = biological target: Voltage-gated potassium channel, KQT; KCNQ2(Kv7.2)/KCNQ3(Kv7.3) (Homo sapiens, UniProt O43525+O43526); test: Activation of human Kv7.2/Kv7.3 expressed in CHO cells assessed as increase in channel current amplitude by whole cell patch clamp electrophysiology assay; assay type: cell-based
Outline: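 Human Kv7.2 plus Kv7.3 cDNAs co-transfected into CHO cells; whole-cell patch clamp at 20–22°C, extracellular solution pH 7.4. Drug applied at 0.01–10 μM to test concentration-dependent current increase.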

[11] = biological target: T1, Potassium voltage-gated channel subfamily KQT member 2; test: Activation of human Kv7.2 expressed in CHO cells assessed as increase in channel current amplitude by whole cell patch clamp electrophysiology assay; assay type: cell-based

T1 sequence (O43526 whole entry): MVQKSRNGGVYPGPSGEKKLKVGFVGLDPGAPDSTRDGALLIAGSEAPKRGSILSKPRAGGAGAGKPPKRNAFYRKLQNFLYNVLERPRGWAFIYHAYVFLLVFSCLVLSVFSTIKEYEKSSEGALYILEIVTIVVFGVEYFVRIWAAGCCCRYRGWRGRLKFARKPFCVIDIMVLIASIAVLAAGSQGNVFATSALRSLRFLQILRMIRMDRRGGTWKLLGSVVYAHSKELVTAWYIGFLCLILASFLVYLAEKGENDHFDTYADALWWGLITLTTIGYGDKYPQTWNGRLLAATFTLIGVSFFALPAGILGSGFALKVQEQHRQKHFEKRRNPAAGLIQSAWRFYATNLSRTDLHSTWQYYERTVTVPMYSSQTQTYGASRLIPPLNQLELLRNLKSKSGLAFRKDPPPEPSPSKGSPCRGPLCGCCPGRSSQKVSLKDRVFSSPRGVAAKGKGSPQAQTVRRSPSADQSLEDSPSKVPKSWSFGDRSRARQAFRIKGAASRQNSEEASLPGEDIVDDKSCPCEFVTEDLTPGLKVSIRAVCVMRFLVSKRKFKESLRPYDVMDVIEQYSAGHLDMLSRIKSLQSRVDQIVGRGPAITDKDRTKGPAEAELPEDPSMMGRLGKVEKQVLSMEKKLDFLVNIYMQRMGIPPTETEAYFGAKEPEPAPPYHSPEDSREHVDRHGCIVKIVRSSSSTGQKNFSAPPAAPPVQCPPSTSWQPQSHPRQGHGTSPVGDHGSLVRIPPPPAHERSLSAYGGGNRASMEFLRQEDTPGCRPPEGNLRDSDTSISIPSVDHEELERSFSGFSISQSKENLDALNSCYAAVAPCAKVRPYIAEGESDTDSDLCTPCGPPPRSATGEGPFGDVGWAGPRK
Chain of Voltage-gated potassium channel, KQT; KCNQ2(Kv7.2)/KCNQ3(Kv7.3) (O43526 whole entry, one chain of several): as the sequence (O43526 whole entry) above

Row | SMILES | Activity [1] | Activity [2] | Activity [3] | V1/2 [4] [mV] | half-life [5] [h] | Drug degradation [6] [%] | Retention time [7] [min] | Activity [8] | EC50 [9] [nM] | EC50 [10] [nM] | EC50 [11] [nM]
1 | CCCCCCC(=O)Nc1ccc2c(ccn2Cc2ccc(C(F)(F)F)cc2)c1 | Active | Active | Not Active | -38.2 | – | – | – | – | – | – | –
2 | CCOC(=O)Nc1ccc(NCc2ccc(F)cc2)cc1N [EZOGABINE] | inactive | – | Not Active | -24.4 | 6 to 8 | 5 | 14.4 | Active | – | – | –
3 | CC(C)(C)CC(=O)Nc1ccc2c(ccn2Cc2ccc(C(F)(F)F)cc2)c1 | – | Active | – | – | – | – | – | – | 920 | 340 | 630
